Experimental data reported in ChEMBL document CHEMBL2021764, “2-Aminothiophenes as building blocks in heterocyclic synthesis: synthesis and antimicrobial evaluation of a new class of pyrido[1,2-a]thieno[3,2-e]pyrimidine, quinoline and pyridin-2-one derivatives” (2012).

Assays:
Format in all cases: functional
[1] = system: Saccharomyces cerevisiae; assay: Antifungal activity against Saccharomyces cerevisiae 156250 at 100 mg/ml after 48 hrs by agar-well diffusion technique; settings: Saccharomyces cerevisiae, 156250, 48 h; read-out: DIZ
In short: (§1)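 0.1 ml of the yeast spread on potato dextrose agar. 4 mm wells were cut with a sterile cork borer and filled with test solution. Plates were incubated at 25 °C for 48 h. Inhibition zones around the wells were measured, and the mean of 3 replicas was recorded. Cycloheximide served as the antifungal reference.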

[2] = system: Candida albicans; assay: Antifungal activity against Candida albicans 155965 at 100 mg/ml after 48 hrs by agar-well diffusion technique; settings: Candida albicans, 155965, 48 h; read-out: DIZ; in short: as §1
[3] = system: Pseudomonas aeruginosa; assay: Antibacterial activity against Pseudomonas aeruginosa 155250A at 100 mg/ml after 24 hrs by agar-well diffusion technique; settings: read-out: DIZ
In short: (§2)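 The penicillin reference was applied at 100 mg ml^-1 in 4 mm wells on nutrient agar plates spread with 0.1 ml of each bacterial strain. Plates were incubated at 37 °C for 24 h, and inhibition zones were measured as the average of 3 replicas.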

[4] = system: Escherichia coli; assay: Antibacterial activity against Escherichia coli 124300 at 100 mg/ml after 24 hrs by agar-well diffusion technique; settings: Escherichia coli, 124300, 24 h; read-out: DIZ; in short: as §2
[5] = system: Staphylococcus aureus; assay: Antibacterial activity against Staphylococcus aureus 155554A at 100 mg/ml after 24 hrs by agar-well diffusion technique; settings: read-out: DIZ
In short: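 0.1 ml of the bacterial strain spread on nutrient agar. 4 mm wells were cut with a sterile cork borer and filled with test solution. Plates were incubated at 37 °C for 24 h. Inhibition zone diameters were measured around the wells, and the average of 3 replicas was recorded. Penicillin served as the antibacterial reference.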

[6] = system: Serratia marcescens; assay: Antibacterial activity against Serratia marcescens 155449 at 100 mg/ml after 24 hrs by agar-well diffusion technique; settings: Serratia marcescens, 155449, 24 h; read-out: DIZ; in short: as §2
[7] = system: Bacillus subtilis; assay: Antibacterial activity against Bacillus subtilis 154921 at 100 mg/ml after 24 hrs by agar-well diffusion technique; settings: Bacillus subtilis, 154921, 24 h; read-out: DIZ; in short: as §2
[8] = system: Candida albicans; assay: Antifungal activity against Candida albicans 155965 at 1 mg/ml after 48 hrs by agar-well diffusion technique; settings: Candida albicans, 155965, 48 h; read-out: DIZ
In short: (§3)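 Yeast (0.1 ml) was spread on potato dextrose agar, and 4 mm wells were cut with a sterile cork borer. Wells were loaded with test chemical at a final 1 mg ml^-1, then incubated at 25 °C for 48 h. Inhibition zones around the wells were measured, averaged over 3 replicas.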

[9] = system: Staphylococcus aureus; assay: Antibacterial activity against Staphylococcus aureus 155554A at 1 mg/ml after 24 hrs by agar-well diffusion technique; settings: read-out: DIZ
In short: (§4)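 Each bacterial strain (0.1 ml) was spread on nutrient agar, and 4 mm wells were cut with a sterile cork borer. Wells were loaded with test chemical at a final 1 mg ml^-1, then incubated at 37 °C for 24 h. Inhibition zone diameters around the wells were measured, averaged over 3 replicas.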

[10] = system: Bacillus subtilis; assay: Antibacterial activity against Bacillus subtilis 154921 at 1 mg/ml after 24 hrs by agar-well diffusion technique; settings: Bacillus subtilis, 154921, 24 h; read-out: DIZ; in short: as §4
[11] = system: Saccharomyces cerevisiae; assay: Antifungal activity against Saccharomyces cerevisiae 156250 at 1 mg/ml after 48 hrs by agar-well diffusion technique; settings: Saccharomyces cerevisiae, 156250, 48 h; read-out: DIZ; in short: as §3
[12] = system: Pseudomonas aeruginosa; assay: Antibacterial activity against Pseudomonas aeruginosa 155250A at 1 mg/ml after 24 hrs by agar-well diffusion technique; settings: read-out: DIZ; in short: as §4
[13] = system: Serratia marcescens; assay: Antibacterial activity against Serratia marcescens 155449 at 1 mg/ml after 24 hrs by agar-well diffusion technique; settings: Serratia marcescens, 155449, 24 h; read-out: DIZ; in short: as §4
[14] = system: Escherichia coli; assay: Antibacterial activity against Escherichia coli 124300 at 1 mg/ml after 24 hrs by agar-well diffusion technique; settings: Escherichia coli, 124300, 24 h; read-out: DIZ; in short: as §4

C[C@@H]1C[C@@H]([C@H](O)CC2CC(=O)NC(=O)C2)C(=O)[C@@H](C)C1 [CYCLOHEXIMIDE]
zone of inhibition at 100000 µg/mL [1]: 40 mm | zone of inhibition at 100000 µg/mL [2]: 0 mm

CC1(C)S[C@@H]2[C@H](NC(=O)Cc3ccccc3)C(=O)N2[C@H]1C(=O)O [PENICILLIN G]
zone of inhibition at 100000 µg/mL [3]: 30 mm | zone of inhibition at 100000 µg/mL [4]: 8.6 mm | zone of inhibition at 100000 µg/mL [5]: 40 mm | zone of inhibition at 100000 µg/mL [6]: 7 mm | zone of inhibition at 100000 µg/mL [7]: 4.6 mm

N#Cc1c(-c2ccccc2)csc1NC(=O)c1ccc(-c2ccccc2)[nH]c1=O
zone of inhibition at 1000 µg/mL [8]: 0 mm | zone of inhibition at 1000 µg/mL [9]: 0 mm | zone of inhibition at 1000 µg/mL [10]: 1.6 mm | zone of inhibition at 1000 µg/mL [11]: 1.3 mm | zone of inhibition at 1000 µg/mL [12]: 5.3 mm | zone of inhibition at 1000 µg/mL [13]: 2 mm | zone of inhibition at 1000 µg/mL [14]: 3.3 mm

N#Cc1cc(C#N)c2[nH]c(=O)c3c(-c4ccc(Cl)cc4)csc3n2c1=N
zone of inhibition at 1000 µg/mL [8]: 0 mm | zone of inhibition at 1000 µg/mL [9]: 2.6 mm | zone of inhibition at 1000 µg/mL [10]: 6 mm | zone of inhibition at 1000 µg/mL [11]: 0 mm | zone of inhibition at 1000 µg/mL [12]: 8 mm | zone of inhibition at 1000 µg/mL [13]: 3.3 mm | zone of inhibition at 1000 µg/mL [14]: 2 mm

N#Cc1c(-c2ccccc2)csc1NC(=O)c1ccc(-c2cccs2)[nH]c1=O
zone of inhibition at 1000 µg/mL [8]: 0 mm | zone of inhibition at 1000 µg/mL [9]: 0 mm | zone of inhibition at 1000 µg/mL [10]: 2 mm | zone of inhibition at 1000 µg/mL [11]: 2 mm | zone of inhibition at 1000 µg/mL [12]: 4 mm | zone of inhibition at 1000 µg/mL [13]: 2 mm | zone of inhibition at 1000 µg/mL [14]: 2 mm

N#Cc1c(-c2ccccc2)csc1NC(=O)c1cc2ccccc2[nH]c1=O
zone of inhibition at 1000 µg/mL [8]: 16 mm | zone of inhibition at 1000 µg/mL [9]: 12 mm | zone of inhibition at 1000 µg/mL [10]: 11 mm | zone of inhibition at 1000 µg/mL [11]: 14 mm | zone of inhibition at 1000 µg/mL [12]: 10 mm | zone of inhibition at 1000 µg/mL [13]: 6 mm | zone of inhibition at 1000 µg/mL [14]: 8.6 mm
